In brackets after ≈: the same amount, converted by molar mass. Activity calls are given as the source filed them. No cut-off for these calls is given here.
Legend:
Porphyromonas gingivalis = test: Antibacterial activity against Porphyromonas gingivalis after 48 hrs by microtiter plate method; type: functional
How it was run: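 Broth microdilution in trypticase soy broth-yeast extract with 0.05% cysteine hydrochloride, menadione (0.02 μg/mL), hemin (5 μg/mL) and 0.02% potassium nitrate. Inoculum 5 × 10^5 CFU/mL; serially diluted test agent, triplicates per concentration. Incubated anaerobically (10% H₂, 5% CO₂, 85% N₂), 37 °C, 48 h. Turbidity read at 650 nm; MIC = lowest concentration keeping absorbance <0.05.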

Streptococcus mutans = test: Antibacterial activity against Streptococcus mutans after 48 hrs by microtiter plate method; type: functional
How it was run: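 Brain-heart infusion broth, inoculum 5 × 10^6 CFU/mL, serial dilutions of test agent in triplicate per concentration, 37 °C for 48 h. Controls were inoculated medium without test agent; blanks were uninoculated medium. Growth read spectrophotometrically at 650 nm; MIC taken as minimum concentration limiting turbidity to <0.05 absorbance.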

| MIC (Porphyromonas gingivalis) [µg/mL] | MIC (Streptococcus mutans) [µg/mL] | SMILES | Activity (Porphyromonas gingivalis) |
| --- | --- | --- | --- |
| 625 (≈ 1370 µM) |  | CC1(C)CC[C@]2(C(=O)O)CC[C@]3(C)C(=CC[C@@H]4[C@@]5(C)CC[C@H](O)C(C)(C)[C@@H]5CC[C@]43C)[C@@H]2C1 [OLEANOLIC_ACID] |  |
| 39 (≈ 78.2 µM) | > 1250 | CC(=O)O[C@H]1CC[C@]2(C)[C@H]3CC=C4[C@@H]5CC(C)(C)CC[C@]5(C(=O)O)CC[C@@]4(C)[C@]3(C)CC[C@H]2C1(C)C [ACETYL OLEANOLIC ACID] |  |
| 78 (≈ 94.1 µM) | > 1250 | C[C@@H]1O[C@@H](OC(=O)[C@]23CCC(C)(C)C[C@H]2C2=CC[C@@H]4[C@@]5(C)C[C@H](O)[C@H](O[C@@H]6O[C@H](CO)[C@@H](O)[C@H](O)[C@H]6O)[C@@](C)(CO)[C@@H]5[C@H](O)C[C@@]4(C)[C@]2(C)C[C@H]3O)[C@H](O)[C@H](O)[C@H]1O |  |
|  |  | O=c1c(O)c(-c2cc(O)c(O)c(O)c2)oc2cc(O)cc(O)c12 | Active |
|  |  | O=c1c(O)c(-c2ccc(O)cc2)oc2cc(O)cc(O)c12 | Active |
| 78 (≈ 161 µM) | > 1250 | CC(=O)O[C@H]1CC[C@]2(C)[C@H]3CC=C4[C@@H]5CC(C)(C)CC[C@]5(C)CC[C@@]4(C)[C@]3(C)C[C@@H](O)[C@H]2C1(C)C |  |
| 156 (≈ 125 µM) | > 1250 | C/C(=C\C=C\[C@@H](C)[C@H]1CC[C@@]2(C)[C@@H]3CC[C@H]4C(C)(C)[C@@H](O[C@H]5O[C@@H](CO)[C@H](O)[C@@H](O[C@@H]6O[C@H](CO)[C@@H](O)[C@H](O)[C@H]6O)[C@@H]5O[C@@H]5O[C@H](CO[C@H]6O[C@@H](CO)[C@H](O)[C@@H](O)[C@@H]6O)[C@@H](O)[C@H](O)[C@H]5O[C@@H]5O[C@@H](C)[C@H](O)[C@@H](O)[C@H]5O)CC[C@@]45C[C@@]35CC[C@]12C)C(=O)O |  |
|  |  | COc1cc(O)c2c(=O)c(O)c(-c3ccc(O)cc3)oc2c1 | Active |
| 312 (≈ 384 µM) | > 1250 | C[C@@H]1O[C@@H](OC(=O)[C@]23CCC(C)(C)C[C@H]2C2=CC[C@@H]4[C@@]5(C)C[C@H](O)[C@H](O[C@@H]6O[C@H](CO)[C@@H](O)[C@H](O)[C@H]6O)C(C)(C)[C@@H]5[C@H](O)C[C@@]4(C)[C@]2(C)C[C@H]3O)[C@H](O)[C@H](O)[C@H]1O |  |
| 0.312 (≈ 0.617 µM) | 0.312 (≈ 0.617 µM) | N=C(NCCCCCCNC(=N)NC(=N)Nc1ccc(Cl)cc1)NC(=N)Nc1ccc(Cl)cc1 [CHLORHEXIDINE] |  |
| 312 (≈ 468 µM) | > 1250 | CC1(C)CC[C@]2(C(=O)O[C@@H]3O[C@H](CO)[C@@H](O)[C@H](O)[C@H]3O)[C@H](O)C[C@]3(C)C(=CC[C@@H]4[C@@]5(C)C[C@H](O)[C@H](O)C(C)(C)[C@@H]5[C@H](O)C[C@]43C)[C@@H]2C1 |  |
